Screening data: PubChem, Sanford-Burnham Center for Chemical Genomics
XBP1 UPR activ = adaptive UPR (XBP1) activation; CHO-XBP1 luciferase reporter, IRE1-XBP1 UPR activation, luminescence; percent of tunicamycin response, DMSO as zero; activation, % at 20 µM; 330,000 compounds, 0.33% hits;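 active means versus positive control, 20 µM dose yields 30% or more activation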
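Material: CHO-XBP1 cells stably carrying IRE1-XBP1-driven luciferase reporter / Amount: 1000 cells per well / Compound: 20 µM, 1% DMSO / Times: 6 h treatment, 37 °C / Detection: luciferase luminescence / Measure: % activation of reporter signal versus tunicamycin and DMSO controls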
UBC13 polyUb = human UBC13 polyubiquitination inhibition | 330,000 compounds, 0.47% hits | inhibition, % at 20 µM | P61088 | UBC13 polyubiquitin chain formation, TR-FRET; in the data active means inhibition above about 45%, passing the limit was not always enough
Apaf-1 inh = human Apaf-1 inhibition | reconstituted apoptosome caspase-3 activity, DEVD-Rh110 fluorescence | inhibition, % at 20 µM | 330,000 compounds, 0.71% hits | AID 489030; active means inhibition of at least 40% at 20 µM
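Assay system: Apoptosome proteins | Medium: pH 7.5 Hepes buffer with CHAPS, BSA, DTT | Also added: Cytochrome c and DEVD-Rh110 substrate | Times: 30 min plus 50 min, RT | Detection: Rhodamine 110 fluorescence at Ex 480/Em 540 nm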
Mdm2 MdmX PPI = disrupts the human Mdm2-MdmX interaction; O15151+Q00987; inhibition, % at 8 µM; SaOS-2 split-luciferase Mdm2/MdmX complementation, luminescence; AID 485346; 330,000 compounds, 3% hits;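 active means inhibition of at least 50% at 8 µM in the primary screen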
Target sequence (O15151 whole entry, looked up): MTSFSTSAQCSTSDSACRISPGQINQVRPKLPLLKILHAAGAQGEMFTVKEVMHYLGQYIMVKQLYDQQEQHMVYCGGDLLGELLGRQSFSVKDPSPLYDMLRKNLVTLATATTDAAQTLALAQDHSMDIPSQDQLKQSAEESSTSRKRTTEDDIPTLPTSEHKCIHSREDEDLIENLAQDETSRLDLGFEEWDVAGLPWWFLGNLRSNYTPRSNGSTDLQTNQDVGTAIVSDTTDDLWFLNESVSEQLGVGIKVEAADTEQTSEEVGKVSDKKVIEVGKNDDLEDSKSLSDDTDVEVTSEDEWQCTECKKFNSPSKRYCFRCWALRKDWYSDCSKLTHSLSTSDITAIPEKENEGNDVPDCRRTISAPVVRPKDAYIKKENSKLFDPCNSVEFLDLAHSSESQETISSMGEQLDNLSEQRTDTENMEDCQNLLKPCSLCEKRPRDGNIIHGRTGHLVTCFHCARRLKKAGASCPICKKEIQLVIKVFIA
Target sequence (Q00987 whole entry, looked up): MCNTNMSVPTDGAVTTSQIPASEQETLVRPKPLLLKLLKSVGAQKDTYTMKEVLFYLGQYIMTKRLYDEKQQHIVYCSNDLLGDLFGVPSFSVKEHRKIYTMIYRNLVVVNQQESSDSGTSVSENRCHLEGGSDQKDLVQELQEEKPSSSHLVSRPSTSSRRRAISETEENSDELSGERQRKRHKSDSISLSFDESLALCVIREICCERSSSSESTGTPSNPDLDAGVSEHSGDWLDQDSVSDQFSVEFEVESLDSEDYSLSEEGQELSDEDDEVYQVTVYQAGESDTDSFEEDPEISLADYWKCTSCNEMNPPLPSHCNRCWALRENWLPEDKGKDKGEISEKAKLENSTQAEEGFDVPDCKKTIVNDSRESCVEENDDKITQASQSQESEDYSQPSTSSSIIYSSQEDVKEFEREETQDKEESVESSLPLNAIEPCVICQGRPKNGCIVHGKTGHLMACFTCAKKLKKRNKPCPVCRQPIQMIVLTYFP
CHOP UPR activ = activators of apoptotic arm of unfolded protein response (CHOP); CHO-CHOP luciferase reporter, UPR activation, luminescence; percent of tunicamycin response over DMSO baseline; activation, % at 10 µM; 330,000 compounds, 0.34% hits;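 active means at 10 µM dose, activation of 40% or more, normalized to positive control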
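Test system: CHO-CHOP cells, stable luciferase reporter of PERK-eIF2a-CHOP signalling | Quantity: 500 CHO-CHOP cells per well | Buffer or medium: F12 plus 10% serum | Compound dosing: 10 µM single point, 0.5% DMSO | Schedule: 6 h compound treatment, 37 °C | Signal: Luciferase luminescence | Control set: Tunicamycin high control, DMSO low control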
Apaf-1 inh conf = Apaf-1 inhibition, single-dose confirmed. shares compounds with Apaf-1 inh. reconstituted apoptosome, caspase-3 DEVD-Rh110 fluorescence. inhibition, % at 20 µM. 1,800 compounds, 25% hits. AID 504614;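 active means mean inhibition of at least 40% at 20 µM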
Rh110 quench = interferes with Rh110 fluorescence, flagging false Apaf-1 inhibitors; shares compounds with Apaf-1 inh; Rh110 fluorescence interference, quenched caspase reaction; activation (fluorescence interference), % at 20 µM; 1,800 tested, under 10 active; AID 504615;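 active means signal rise of 40% or more at 20 µM, treated as a fluorescence artifact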
Fluor interf inh = Apaf-1 inhibitor counter-screen fluorescence artifact; shares compounds with Apaf-1 inh; fluorescence interference counterscreen, Apaf-1 assay format; IC50, µM; 460 tested, under 10 active; call rule not given here
Large screens that a line does not name were inactive (follow-up assays come after a bar, where shown); ! = not active in a repeat. In the library only some 4.1% were active in any assay of this set; here they are far more common.

COC(=O)c1ccc(/C=C2\Oc3ccccc3NC2=O)cc1	none
O=C(/C=C/c1ccc(O)cc1)c1ccc(NC2=C(N3CCCCC3)C(=O)c3ccccc3C2=O)cc1	Apaf-1 inh 76 | Apaf-1 inh conf 95 | Rh110 quench inactive | Fluor interf inh inactive
CN1CCc2cccc3c2[C@H]1Cc1ccc(O)c(O)c1-3	Apaf-1 inh 42! | Apaf-1 inh conf inactive | Rh110 quench inactive
COc1cccc(/C=N/NC(=O)CN2CC(c3ccccc3)CC2=O)c1OC (stereo unspecified)	none
CCC(=Nc1ccc(N)cc1)C1=C(O)C(C(=O)OC)C(C)(C)CC1=O (stereo unspecified)	Apaf-1 inh 61 | Apaf-1 inh conf inactive | Rh110 quench inactive
Oc1c(Br)cc(Br)cc1C=Nc1cccc2ncccc12	Apaf-1 inh 97 | Apaf-1 inh conf 56 | Rh110 quench inactive | Fluor interf inh inactive
CC1Nc2ccccc2C(=O)N1NC(=O)c1ccc(Br)cc1 (stereo unspecified)	none
CCCCCCSc1cc(-c2nc3ccc(C)cn3c2NCCCC)ccc1OC	Apaf-1 inh 46 | Apaf-1 inh conf inactive | Rh110 quench inactive
O=C(C[C@H]1C/C=C\C[C@@H](Cc2ccc(F)cc2)C(=O)O[C@H](c2ccccc2)CNC1=O)N[C@@H](CO)Cc1ccccc1	none
O=[N+]([O-])c1cccc(C=Nc2cccc3ccccc23)c1O	Apaf-1 inh 93 | Apaf-1 inh conf 44 | Rh110 quench inactive | Fluor interf inh inactive
O=C(Nc1ccncc1Cl)c1ccncc1	none
CCCCNc1c(-c2ccc(OC)c(SC(C)CC)c2)nc2cc(C)ccn12 (stereo unspecified)	Apaf-1 inh 49 | Apaf-1 inh conf inactive | Rh110 quench inactive
CC/C(=N/Nc1cccc(C)c1)c1cnnc(SC)n1	Apaf-1 inh 63 | Apaf-1 inh conf inactive | Rh110 quench inactive
COc1cccc2c1C(=O)c1ccc3ccccc3c1C2=O	Apaf-1 inh 72 | Apaf-1 inh conf inactive | Rh110 quench inactive
CCOC(=O)CN1C(=O)N[C@@H](CCc2ccccc2)C(C(C)=O)=C1C	none
COC(=O)c1cc(-c2c(-c3cc(OC)c(OC)c(OC)c3)noc2C)cc([N+](=O)[O-])c1	none
Cc1c(CCOC(=O)c2cc([N+](=O)[O-])cc([N+](=O)[O-])c2)sc[n+]1CC(=O)c1ccc(Br)cc1	none
COc1ccc(-c2csc3ncnc(Cl)c23)cc1	none
CCN(/C(N)=N/c1nc(C)cc(C)n1)c1ccccc1	none
CC[C@@H](C)[C@@H]1CN([C@@H](C)CN2CCC[C@H]2CN2C(N)=NC[C@H]2CC(C)C)C(=N)N1CCCC1CCCC1	none
COc1ccc(CCNC(=O)COC(=O)Cc2c[nH]c3ccccc23)cc1OC	none
Cc1ccc(N2CC(O)=C(c3nc4ccccc4c(=O)[nH]3)C2=N)cc1C	none
CCn1cc([N+](=O)[O-])c(C(=O)N2N=C(c3ccc(O)c(OC)c3)CC2c2ccccc2O)n1 (stereo unspecified)	none
C/C(=N\OC(=O)c1ccc(Br)cc1)c1ccccn1	none
Nc1nn(-c2ccccc2Cl)cc1-c1nn[nH]n1	none
CCOC(=O)c1cnc2c(-c3ccccc3OC)c(C)nn2c1C	none
O=C(CSc1nnc(-c2ccncc2)n1CC1CCCO1)NCc1ccccc1 (stereo unspecified)	none
CN(CCO)c1nc(N)c2c(N)nc3c(c2c1C#N)CC(=O)N3Cc1cccs1	Apaf-1 inh 77 | Apaf-1 inh conf inactive | Rh110 quench inactive
CCO[C@@H]1OC(C(=O)N2CCN(Cc3ccc4c(c3)OCO4)CC2)=C[C@H](c2ccc(C(F)(F)F)cc2)[C@H]1CCCO	Apaf-1 inh 42 | Apaf-1 inh conf inactive | Rh110 quench inactive
Cc1cccc(N2CCN(C(=O)c3cc4cc(F)ccc4[nH]3)CC2)c1C	Apaf-1 inh 42 | Apaf-1 inh conf inactive | Rh110 quench inactive
O=C(COC(=O)CN1C(=O)C2CCCCC2C1=O)Nc1cc(F)ccc1F (stereo unspecified)	none
COc1ccc(S(=O)(=O)Nc2ccc3c(c2)OCO3)cc1	none
O=C(O)C1CCN(S(=O)(=O)c2ccc(N3CCC(O)CC3)c([N+](=O)[O-])c2)CC1	none
CCCCCCSc1ccc(-c2nc3cnccn3c2NCCCC)cc1	Apaf-1 inh 56 | Apaf-1 inh conf inactive | Rh110 quench inactive
Cc1c(CCOC(=O)c2ccc(Cl)cc2Cl)sc[n+]1CC(=O)c1ccccc1	Apaf-1 inh 56 | Apaf-1 inh conf inactive | Rh110 quench inactive
O=C(NCCOc1nc(N2CCCCC2)nc(N2CCCCC2)n1)Nc1ccccc1	Apaf-1 inh 41 | Apaf-1 inh conf inactive | Rh110 quench inactive
CCOc1ccc(-c2cc3cc(OC)c(OC)cc3c(C)n2)cc1	none
COc1ccc(CC(=O)N(C)CC(=O)Nc2ccccc2C(F)(F)F)cc1S(=O)(=O)N1CCOCC1	Apaf-1 inh 46 | Apaf-1 inh conf inactive | Rh110 quench inactive
COC1=C(Nc2ccc(C)cc2)C(=O)c2ccccc2C1=O	Apaf-1 inh 61 | Apaf-1 inh conf inactive | Rh110 quench inactive
CCN(CC)S(=O)(=O)c1cccc(NC(=O)C2SC(=Nc3ccc(C)cc3C)C(C(=O)NCC3CCCO3)=C2N)c1 (stereo unspecified)	Apaf-1 inh 45 | Apaf-1 inh conf inactive | Rh110 quench inactive
Cc1ccc(C(=O)N2CCCN(c3nc4cc5c(cc4cc3C#N)OCO5)CC2)cc1	Apaf-1 inh 67 | Apaf-1 inh conf inactive | Rh110 quench inactive
CCOC(=O)c1cnc2c(-c3ccccc3)c(-c3ccccc3)nn2c1C	none
CC1CCCN(C2=C(NS(=O)(=O)c3ccc(Br)cc3)C(=O)c3ccccc3C2=O)C1 (stereo unspecified)	Apaf-1 inh 51 | Apaf-1 inh conf inactive | Rh110 quench inactive
Cc1ccc(S(=O)(=O)N2CCOCC2)cc1C(=O)O	none
